Experiment [1] deals with Protein kinase C (PKC) (Homo sapiens) (UniProt O94806+P41743+P17252+P05129+Q05655+P05771+Q05513+Q02156+P24723+Q15139+Q04759). As to the kind of experiment: Inhibition of PKC-mediated phosphorylation of neurogranin at 100 uM. Format: protein assay. Summed up: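 PKC (0.33 µg/ml), neurogranin (20 µM), compound 100 µM in 20 mM Tris pH 7.5, 10 mM MgCl2, 0.1 mg/ml BSA, 250 µM EGTA, 400 µM CaCl2 plus lipid activator (phosphatidylserine, […], CaCl2); 1 h equilibration. DMSO and no-kinase controls; duplicate means.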

Experiment [2] concerns the target T1, cAMP-dependent protein kinase (PKA) (Homo sapiens, UniProt P22694+P17612+P22612). As to the kind of experiment: Inhibition of PKA-mediated phosphorylation of kemptide.
In experiment [3] the target is T1, cAMP-dependent protein kinase (PKA). Kind of experiment: Inhibition of PKA-mediated phosphorylation of kemptide at 100 uM. Format: protein assay. Summed up: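 PKA (41 µg/ml) with kemptide (10 µM) and compound at 100 µM in 40 mM Tris pH 7.5, 20 mM MgCl2, 0.1 mg/ml BSA; equilibrated 1 h. ATP added (1 µM); after 10 min, remaining ATP read by Kinase-Glo Plus luminescence. DMSO and no-kinase controls; means of two replicates.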

Active and inactive are the calls of the source. The calls are words filed in the database; no cut-off is given here.

For `CCc1cccc2c1CNc1c(cccc1CCc1ccccc1)/C=C\2COc1ccccc1NC(C)=O`, in experiment [1], the outcome was inactive. Further, the IC50 (usually the point on the concentration scale where inhibition reaches its midpoint) in experiment [2] is 122 µM.
As to `CCc1cccc2c1CNc1c(cccc1CCc1ccccc1)/C=C\2COc1cccc(C(=O)OC)c1`, the outcome in experiment [3] and in experiment [1] was inactive.
For the molecule `CCc1cccc2c1CNc1c(cccc1CCc1ccccc1)/C=C\2COc1ccccc1C(=O)OC`, the outcome in experiment [3] and in experiment [1] was inactive.
For the molecule `CCc1cccc2c1CNc1c(cccc1CCc1ccccc1)/C=C\2COc1ccccc1F`, the outcome in experiment [3] and in experiment [1] was inactive.
For the molecule `CCc1cccc2c1CNc1c(cccc1CCc1ccccc1)/C=C\2COc1ccc(OC)cc1`, the result in experiment [3] and in experiment [1] was inactive.
On to `CCc1cccc2c1CNc1c(cccc1CCc1ccccc1)/C=C\2COc1ccc(F)cc1`, for which the result in experiment [3] and in experiment [1] was inactive.
On to `CCc1cccc2c1CNc1c(cccc1CCc1ccccc1)/C=C\2COc1ccccc1C(F)(F)F`, for which the outcome in experiment [3] and in experiment [1] was inactive.
Consider `CCc1cccc2c1CNc1c(cccc1CCc1ccccc1)/C=C\2COc1ccccc1OC`, for which the outcome in experiment [3] and in experiment [1] was inactive.
Turning to `CCc1cccc2c1CNc1c(cccc1CCc1ccccc1)/C=C\2COc1ccc(C(=O)OC)cc1`, the result in experiment [3] and in experiment [1] was inactive.
As to `CCc1cccc2c1CNc1c(cccc1CCc1ccccc1)/C=C\2COc1ccc([N+](=O)[O-])cc1`, the result in experiment [3] and in experiment [1] was inactive.
For the molecule `CCc1cccc2c1CNc1c(cccc1CCc1ccccc1)/C=C\2COc1ccc(Cl)cc1`, the result in experiment [3] and in experiment [1] was inactive.
As for `CCc1cccc2c1CNc1c(cccc1CCc1ccccc1)/C=C\2COc1ccccc1Cl`, the outcome in experiment [3] and in experiment [1] was inactive.
In the case of `CCc1cccc2c1CNc1c(cccc1CCc1ccccc1)/C=C\2COc1cccc(F)c1`, the result in experiment [3] and in experiment [1] was inactive.
Regarding `CCc1cccc2c1CNc1c(cccc1CCc1ccccc1)/C=C\2COc1cccc(Cl)c1`, the result in experiment [3] and in experiment [1] was inactive.
In the case of `CCc1cccc2c1CNc1c(cccc1CCc1ccccc1)/C=C\2COc1ccccc1[N+](=O)[O-]`, the outcome in experiment [3] and in experiment [1] was inactive.
With `CCc1cccc2c1CNc1c(cccc1CCc1ccccc1)/C=C\2COc1ccccc1`, the result in experiment [3] and in experiment [1] was inactive.
Turning to `CCc1cccc2c1CNc1c(cccc1CCc1ccccc1)/C=C\2COc1cccc([N+](=O)[O-])c1`, the outcome in experiment [3] and in experiment [1] was inactive.
On to `CCc1cccc2c1CNc1c(cccc1CCc1ccccc1)/C=C\2COc1cccc(OC)c1`, for which the result in experiment [3] and in experiment [1] was inactive.
For the molecule `CCc1cccc2c1CNc1c(cccc1CCc1ccccc1)/C=C\2COc1cccc(C(F)(F)F)c1`, the result in experiment [3] and in experiment [1] was inactive.

Source of the values: ChEMBL document CHEMBL1137277, “Synthesis of highly substituted dibenzo[b,f]azocines and their evaluation as protein kinase inhibitors” (Bioorg Med Chem Lett, 2006).
